# Screening data deposited in PubChem by several laboratories.
# This is a sample that favours compounds with a hit; in the whole collection about 2.2% have one here.
# FLuc inhib CS = counter-screen for luciferase assay inhibitors: firefly luciferase inhibition. ATPLite firefly luciferase biochemical luminescence, 10 min. 200,000 tested, 1.5% active. AID 1006. inhibition, % at 10 µM. P08659;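 active means inhibition above about 50% when tested at 10 µM, limit read from the data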
# Target sequence (P08659 whole entry, looked up): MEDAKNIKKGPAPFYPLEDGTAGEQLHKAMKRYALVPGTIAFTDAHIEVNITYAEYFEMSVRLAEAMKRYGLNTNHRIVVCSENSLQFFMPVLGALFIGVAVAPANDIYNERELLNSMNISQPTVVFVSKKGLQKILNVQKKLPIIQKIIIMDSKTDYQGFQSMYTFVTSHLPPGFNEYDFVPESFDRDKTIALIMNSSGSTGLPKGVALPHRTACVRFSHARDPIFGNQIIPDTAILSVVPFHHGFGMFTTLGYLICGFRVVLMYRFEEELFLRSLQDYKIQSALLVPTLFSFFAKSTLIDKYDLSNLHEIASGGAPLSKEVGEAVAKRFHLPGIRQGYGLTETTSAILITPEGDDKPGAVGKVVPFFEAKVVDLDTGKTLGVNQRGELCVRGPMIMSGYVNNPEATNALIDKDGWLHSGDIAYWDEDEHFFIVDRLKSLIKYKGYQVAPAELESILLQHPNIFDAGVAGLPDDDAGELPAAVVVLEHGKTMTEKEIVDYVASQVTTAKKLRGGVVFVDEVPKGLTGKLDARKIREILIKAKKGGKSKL
# PPC-1+TRAIL kill = kills PPC-1 cancer cells in the presence of TRAIL; cell killing (% activity), % at 4 µM or 5 µM; 220,000 tested, 0.41% active; AID 1443; PPC-1 cells + TRAIL, ATPLite viability luminescence;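 active means cell killing above 50% in the first pass at 4 µM, then a duplicate retest at 5 µM averaging 50% or more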
# PKD1 inh = inhibitors of human PKD1 kinase; PKD1 kinase fluorescence polarization assay; inhibition, % (concentration not given with the values); 200,000 tested, 0.056% active; AID 797; in the data active means inhibition above about 50%
# FLuc act counter = firefly luciferase counter-screen for stimulation assays. P08659. ATPlite luciferase biochemical, luminescence, 10 min; 0 = ATP-free wells, 1 = DMSO control. activation factor at 10 µM. 200,000 tested, under 10 active. AID 1027;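 active means luciferase activation factor, scaled between plate controls, of at least 2 with compound at 10 µM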
#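 Assay system: Luciferase/luciferin detection reagent, cell-free biochemical luciferase assay / Read-out: luciferase activation / Benchmarks: No-ATP low control, compound-free enzyme-plus-ATP high control / Medium: PBS buffer for ATP / Detection: luminescence measurement of luciferase light output / Schedule: 10 min at ambient temperature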
# Wee1 stabilizer = human Wee1 degradation inhibition, primary screen. HeLa Luc-Wee1K328M stability, luciferase luminescence; 100% = proteasome inhibitor MG132 effect. reporter increase, % at 5 µM. 220,000 tested, 1.2% active. AID 1321;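 active means activation above the mean of all tested compounds plus 3 SD, set per screening run, cut at about 8.8% in these data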;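 further: cells exposed to compound for 20 h before luminescence read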
# C8 TRAIL sens = caspase-8 TRAIL sensitization. NB7+C8 cells + TRAIL, ATPlite viability luminescence. inhibition (viability loss, TRAIL sensitization), % at 10 µM. 360,000 tested, 1% active. AID 624354;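 active means compounds causing at least 50% loss of cell viability in the single-dose screen, relative to plate controls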
# Hits are given with their value; i = inactive; nt = not tested or not shown.
SMILES,FLuc inhib CS,PPC-1+TRAIL kill,PKD1 inh,FLuc act counter,Wee1 stabilizer,C8 TRAIL sens
CCOC(=O)C1=C(COC(=O)CNS(=O)(=O)c2c(F)cc(F)cc2Br)NC(=O)NC1C (configuration not stated),nt,nt,nt,nt,nt,i
Cc1noc(C)c1-c1nc(CS(=O)(=O)c2ccccc2)no1,nt,i,nt,nt,i,i
COc1ccc(N2CCN(c3oc(COc4ccccc4Cl)nc3C#N)CC2)cc1,i,i,i,i,9.6,i
COc1cc(NC(=O)CCn2c(=S)[nH]c3ccccc3c2=O)cc(OC)c1OC,nt,nt,nt,nt,nt,i
COc1ccc2nc(NNC(=O)c3cc(=O)c4ccccc4o3)sc2c1,69,i,i,i,i,48
CC1CCN(c2ccc(-c3cccc(NC(=O)c4ccco4)c3)nn2)CC1,nt,nt,nt,nt,nt,86
O=C(c1ccc(Cl)cc1)c1cnc(-c2ccccc2)s1,i,i,i,i,i,i
Cc1ccc(NC(=O)CSc2nnc(Cc3ccccc3)o2)cc1,i,i,i,i,10.7,i
Cc1ccc(C(=O)N/C(=C\c2cccs2)C(=O)NCCCN2CCOCC2)cc1,nt,nt,nt,nt,nt,i
[O-][N+]1=c2ccc(Nc3ccccc3)cc2=NC12CCCCC2,i,i,i,i,i,69
C=CCNc1nc(NCc2ccc(NC(C)=O)cc2)c2sc(-c3ccccc3)cc2n1,nt,nt,nt,nt,nt,64
FC(F)(F)c1cccc(Sc2nc(-c3ccccc3)nnc2C(F)(F)F)c1,i,i,i,i,i,51.0
COc1ccc(-c2nc3ccccc3c(=O)[nH]2)cc1,nt,nt,nt,nt,nt,66
Cc1ccc(S(=O)(=O)Cn2nnnc2CN2CCCC3(CCCCC3)C2)cc1,i,i,i,i,i,i
S=C(Nc1ccc(Cl)cc1)c1nc2ccccc2[nH]1,66.3,i,i,i,i,69.1
CC(=O)NC(=S)Nc1sc2c(c1C#N)CCCCC2,72,i,i,i,i,i
CCOC(=O)c1c(C)c(C)n2c1NC(=O)C2,nt,nt,nt,nt,nt,i
CN(C)/C=C/C(=O)c1ccc(Oc2ccccc2)cc1,75,i,i,i,i,i
COc1ccc(CC(NC(C)=O)C(=O)NC2CCN(C(=O)c3ccccc3F)CC2)cc1 (configuration not stated),nt,nt,nt,nt,nt,i
CCCCCCCCCCCCCCCC[n+]1ccc(C(N)=O)cc1,i,i,i,i,i,71
CCCc1cc2c(=O)c(-c3ccc4c(c3)OCCO4)coc2cc1OC(=O)c1ccco1,i,i,i,i,i,56
O=C(CN1C(=O)c2ccccc2C1=O)NC1CCS(=O)(=O)C1 (configuration not stated),nt,nt,nt,nt,nt,i
COc1cccc(CC(NC(C)=O)C(=O)NC2CCN(S(=O)(=O)c3ccc(F)cc3)CC2)c1OC (configuration not stated),i,nt,i,i,i,i
CC(C)C[C@@H](CN1CCCC1CN1C(=S)NC[C@@H]1Cc1ccc(O)cc1)N1C[C@H](Cc2ccccc2)N(CC2CCCCCC2)C1=S (some centres not stated),nt,nt,nt,nt,nt,i
CCc1ccc(C2=NN(C(=O)OC)C(O)(C(F)(F)F)C2)cc1 (configuration not stated),73,i,i,i,i,55
SMILES,FLuc inhib CS,PPC-1+TRAIL kill,PKD1 inh,FLuc act counter,Wee1 stabilizer,C8 TRAIL sens
CC(C)N=c1cc2n(-c3ccc(Cl)cc3)c3ccccc3nc-2cc1Nc1ccc(Cl)cc1,nt,nt,nt,nt,nt,81
COCCNC(=O)/C(C#N)=C/c1ccc2c(c1)OCO2,i,i,i,i,i,i
Cc1cc(/C=C(\C#N)C(=O)O)c(C)n1C1CC1,i,i,i,i,i,i
COc1ccc(/C=C/C(=O)c2ccccc2)c(OC)c1,71,i,i,i,i,i
O=C(CSc1nnc(NC(=O)c2cccc(F)c2)s1)NCC1CCCO1 (configuration not stated),nt,nt,nt,nt,nt,i
COc1cccc(-c2cn3nc(C)c(C)nc3n2)c1,i,i,i,i,i,i
O=C(NC1CCN(C(=O)Nc2ccc(F)cc2)CC1)c1ccc(F)cc1,nt,nt,nt,nt,nt,i
COc1ccc(-c2cc3c(=O)n(CC(=O)NCCCN4CCN(Cc5ccccc5)CC4)ncn3n2)cc1,nt,nt,nt,nt,nt,80
O=C(O)c1ccc(C(=O)c2ccc3c(c2)C(=O)N(CC2CCCO2)C3=O)cc1 (configuration not stated),i,nt,i,i,10,i
CC(/C=C\c1ccccc1)=C/C(=O)O,nt,i,nt,nt,i,i
COc1ccc(-c2cc(C(=O)Nc3ccccc3SC)no2)cc1,i,i,i,i,i,i
C#CCOCCOCCOCCNc1nc(N2CCN(C(=O)[C@H](CCCN=C(N)N)n3cc(C(N)[C@@H](C)CC)nn3)CC2)nc(N2CCN(C(=O)[C@H](CCCCN)n3cc([C@@H](N)CC(N)=O)nn3)CC2)n1 (some centres not stated),nt,nt,nt,nt,nt,i
O=C1CC(c2ccccc2)CC(O)=C1C=NCc1ccccc1Cl (configuration not stated),i,i,i,i,9.3,i
COc1ccc2cc(-c3cccnc3)ncc2c1,nt,nt,nt,nt,nt,i
COc1ccc(NC(=O)Nc2cccnc2)cc1,58,i,i,i,i,i
CN1CCN(c2ccc(NC(=O)N3CCc4ccccc43)cc2)CC1,nt,nt,nt,nt,nt,61
CC(=O)Nc1ccc(NC(=O)Cn2c(=O)n(-c3ccc(F)cc3)c(=O)c3oc4ccccc4c32)cc1,i,i,i,i,i,i
CCOc1ccc(C(=O)Nc2cccc(C(=O)O)c2)cc1Cl,79.1,i,i,i,i,i
CCCCc1c(C)c(C#N)c2[nH]c3ccccc3n2c1=O,i,i,i,i,i,i
COc1ccc2nc(NC(=O)c3ccccc3O)sc2c1,nt,nt,nt,nt,nt,78.0
Cc1cc(NC(=O)c2cc3n(n2)C(C(F)(F)F)CC(c2ccco2)N3)no1 (configuration not stated),i,i,i,i,9.9,60
Cc1ccc(C(=O)COC(=O)c2ccc(O)cc2)cc1,i,i,i,i,10.4,i
CCCOc1ccc(S(=O)(=O)N2CCOCC2)cc1[N+](=O)[O-],i,nt,i,i,i,i
O=C1CN(C(=O)Cn2ncc(Cl)c(Cl)c2=O)c2ccccc2N1,i,i,i,i,i,94.3
CC(C)(C)c1ccc(C(O)CCCN2CCC(C(O)(c3ccccc3)c3ccccc3)CC2)cc1 (configuration not stated),i,i,i,i,i,60.0
SMILES,FLuc inhib CS,PPC-1+TRAIL kill,PKD1 inh,FLuc act counter,Wee1 stabilizer,C8 TRAIL sens
COc1cc(C(=O)Nc2cc(-c3nc4cc(C)ccc4o3)ccc2C)cc(OC)c1OC,51,i,i,i,i,i
Cn1c(=O)[nH]c(=O)c2c1nc(N1CCCCCC1)n2CCSc1nc2ccccc2[nH]1,i,i,i,i,10.7,i
Cc1csc(NC(=O)c2ccccc2)n1,nt,nt,nt,nt,nt,i
O=C(/C=C/Nc1cccc(F)c1)c1ccco1,75.8,i,i,i,i,i
Cc1ccc(NC(=O)CSc2ccc(-c3ccc4c(c3)OCO4)nn2)cc1F,i,i,i,i,i,55
Cc1cc(N2C(=O)C3C4CC(C(Br)C4Br)C3C2=O)no1 (configuration not stated),i,i,i,i,i,i
COc1cc2cc(CN(CCCN3CCOCC3)C(=O)Nc3ccccc3F)c(=O)[nH]c2cc1OC,i,i,i,i,9.2,i
O=C(Cn1cnc2ccccc2c1=O)NCCC(=O)Nc1ccccc1C(F)(F)F,nt,nt,nt,nt,nt,i
CSc1ccccc1NC(=O)c1cc(-c2cccs2)on1,i,i,i,i,9.4,i
Cc1cc(C)n2nc(CCCCc3nc4nc(C)cc(C)n4n3)nc2n1,i,nt,i,i,i,nt
CC1(C)C=C(c2ccc(C=O)s2)CC(C)(C)N1C=O,i,62,i,i,i,i
Cc1ccn2cc(C(=O)Nc3ccc4c(c3)OCCO4)nc2c1,73,i,i,i,i,62
